In one series the test system is platelet aggregation. The following applies: clinically relevant concentrations, healthy subjects; cited from earlier work.
The subject of another series is human IP receptor. To be noted: human pulmonary arterial smooth muscle cells, cellular shape change; cited from earlier work.
Series [1] is described as follows: Population PK model of selexipag and ACT-333679 in PAH patients. It counts as in vivo, human. To be noted: for Vd/F: human, plasma, oral; for AUC over a dosing interval at steady state, higher in PAH patients than in healthy subjects: patient model vs healthy subject model.
The conditions of series [2]: cited from earlier work.
The conditions of series [3]: range 100–1,800 μg; cited from earlier work.
The format of series [4] is in vivo, human. A digest of the protocol:
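Oral b.i.d. dosing titrated in 200 μg steps to each patient's tolerated dose, max 1,600 μg b.i.d. Trough plasma samples at baseline and weeks 4–52, plus one week-16 window sample. Model-predicted steady-state AUC at the individual maintenance dose gave AUCcombined (1/38 parent + 37/38 metabolite); placebo exposure was set to 2.5 ng/mL. Lab values were averaged per subject over weeks 8–52, not imputed, and fitted by log-linear regression on log10 exposure and baseline.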

Where [5] appears, read: PAH patients, population estimate.
[6] abbreviates: body weight 96 kg vs reference patient 70 kg.
[7] abbreviates: total bilirubin 5 μmol/L vs reference 10 μmol/L.
[8] abbreviates: total bilirubin 25 μmol/L vs reference 10 μmol/L.

These results are taken from PMC5529739 (CPT: Pharmacometrics & Systems Pharmacology, 2017).

In general, Vd/F refers to the apparent distribution volume after extravascular dosing.

`CC(C)N(CCCCOCC(=O)O)c1cnc(-c2ccccc2)c(-c2ccccc2)n1` [ACT‐333679]: the “Effect on platelet aggregation” value in the series with platelet aggregation is on record as “no effect”. Further, the “Potency in activating the human IP receptor relative to selexipag” value in the series on human IP receptor is 37 fold. Besides, the “k43, transfer rate constant peripheral to central compartment ACT-333679” value in series [1] (setting [5]) was 0.18 h⁻¹. Besides, the “AUCss, covariate effect on exposure over a steady-state dosing interval” value (“AUCss … over a steady-state dosing interval” for short) is −10% in series [1] (setting [6]), −13% in series [1] (male vs female), −20% in series [1] (setting [7]) and “+30%” in series [1] (setting [8]). The same compound yielded a Vd/F in series [1] of 4.65 L. The “AUC over a dosing interval at steady state, higher in PAH patients than in healthy subjects” value in series [1] is 20%. Further, the “Body weight on Vm/F, covariate effect” value in series [1] (power coefficient, Vm=Vm,pop (bw/70)^coefficient) is 0.88.

`CC(C)N(CCCCOCC(=O)NS(C)(=O)=O)c1cnc(-c2ccccc2)c(-c2ccccc2)n1` [selexipag, Selexipag]: the “Effect on platelet aggregation” value in the series on platelet aggregation is “no effect”. Moreover, in series [1] (setting [5]), the “k12, transfer rate constant central to peripheral compartment selexipag” value is 0.09 h⁻¹; the “k21, transfer rate constant peripheral to central compartment selexipag” value was 0.06 h⁻¹; the “ka, absorption rate constant” value is 0.71 h⁻¹; the “kmet, metabolism rate constant selexipag to ACT-333679” value was 0.67 h⁻¹. Also, in series [1] (PAH patients, population estimate, 70 kg, total bilirubin 10 μmol/L), the “CL/F, apparent selexipag clearance” value was 19.10 L/h. Further, the “AUCss … over a steady-state dosing interval” value in series [1] (body weight 51 kg vs reference patient 70 kg) was “+30%”. Further, the “AUCss … over a steady-state dosing interval” value in series [1] (setting [6]) is −20%. Moreover, in series [1], the Vd/F was determined as 12.9 L and the “AUC over a dosing interval at steady state, higher in PAH patients than in healthy subjects” value is reported as 30%. Also, the “AUCss … over a steady-state dosing interval” value in series [1] (male vs female) is “No change”. For the same compound, the “Total bilirubin on CL/F, covariate effect” value in series [1] (power coefficient, CL=CLpop (bilirubin/10)^coefficient, bilirubin at baseline) is −0.40. For the same compound, the “Body weight on CL/F, covariate effect” value in series [1] (power coefficient, CL=CLpop (bw/70)^coefficient) was 0.61. Moreover, in series [1] (power coefficient, Vp=Vp,pop (bw/70)^coefficient), the “Body weight on Vp/F, covariate effect” value was 1.2. In series [1] (setting [7]), the “AUCss … over a steady-state dosing interval” value is on record as −20%. For the same compound, the “AUCss … over a steady-state dosing interval” value in series [1] (setting [8]) is given as “+30%”. The “Hazard ratio for a primary endpoint event (death or a complication associated with underlying PAH) vs placebo” value in series [2] (99% confidence interval 0.46–0.78, P < 0.001) was 0.6. Further, the “NT pro-BNP levels in the presence of selexipag” value in series [2] is recorded as “significantly lower”. Moreover, the “6-MWD difference between placebo and selexipag” value in series [2] (week 26, across doses) was 12 m. The “Dose proportionality of PK” value in series [3] was “dose‐proportional”. The “Probability of a treatment-emergent AE of hemorrhage and gastrointestinal hemorrhage: relationship to exposure” value in series [4] (AUCcombined at steady state) was “no statistically significant relationship to exposure”. Moreover, the “Total bilirubin, model-predicted” value in series [4] (at the highest exposure, 12.03 μmol/L with placebo) was 10.58 µmol/L. Further, in series [4] (at the highest exposure, 138.84 G/L with placebo), the “Hemoglobin, model-predicted” value is listed as 134.58 G/L. In addition, in series [4] (at the highest exposure, 667 with no exposure (placebo)), the “Plasma NT pro-BNP, model-predicted” value is listed as 475 ng/mL. Further, the “6-MWD at steady state, model-predicted” value in series [4] (at the highest predicted steady-state exposure, reference patient, 369 m on placebo) was 392 m.
